Experimental findings from paper PMC7758886 (ACS Omega, 2020) are described below.

The target of assay [1] is CmorAlstRC ΔN-term mutant (Carausius morosus).
The subject of assay [2] is endogenous β-AR (HEK293 cells). Description: Single-cell FRET microscopy of isoprenaline-stimulated cAMP production. In kind it is cell-based. Particulars: 3 nM isoprenaline, continuous. The procedure, abridged: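 HEK293 cells co-transfected (Effectene) with receptor and Epac-SH187 cAMP FRET sensor; medium changed 16 h post-transfection, reseeded on PLL-coated coverslips, imaged 36–48 h post-transfection. One cell per coverslip, continuously perfused with FRET buffer (HEPES, pH 7.35) and/or ligand. FRET = corrected YFP/CFP ratio, normalized to baseline; cAMP rise lowers FRET. Traces averaged over eight cells from 3 days.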

The next assay concerns CXCR4. Description: FRET-based Gαi2 activation, 96-well plate, CXCR4. In kind it is cell-based. The following applies: HEK293, Gαi2 FRET sensor, ± SD, three to four independent plate reader experiments.
The target of assay [3] is Carausius morosus allatostatin-C receptor with C-terminal EYFP (CmorAlstRC-EYFP) (Carausius morosus). Description: FRET or BRET. In general terms: Bioluminescence resonance energy transfer reports proximity on the nanometre scale.
Assay [4] concerns α1A adrenergic receptor (α1AAR). As to the kind of experiment: FRET-based Gαq activation, α1A adrenergic receptor. Particulars: HEK293, 96-well. It counts as cell-based.
Assay [5] relates to β1 adrenergic receptor (β1AR). As to the kind of experiment: Epac-S^H187 FRET cAMP production. The following applies: HEK293, Epac-S^H187 sensor; at least three individual experiments. It counts as cell-based.

“Drosophila melanogaster pGlu AST-C peptide (DmelASTC)” registered a pEC50 of Gαi2 FRET sensor activation by DmelASTC, ΔN-term mutant, 96-well plates in assay [1] of 8.47. `CC(C)NCC(O)c1ccc(O)c(O)c1` (centres unmarked) [Iso, isoprenaline]: in assay [2], the “FRET response, cAMP production” value was “sharp decrease in FRET”. Turning to “CXCL12: agonist of CXCR4, positive control for Gαi2 activation”, the “pEC50, Gαi2 activation” value in the assay on CXCR4 was 9.49 ± 0.1. “human Gαi2-ECFP (from UniProt P04899 1-355) (natural protein)”: in assay [3], the pEC50 of AST-C for the FRET change between CmorAlstRC-EYFP and Gαi2-ECFP is 8.84; the tau of association (apparent, with 1 μM AST-C) turned out to be 227 ms; the tau of dissociation (apparent, wash-off of 1 μM AST-C) is 3.8 s. Consider `NC[C@H](O)c1ccc(O)c(O)c1` [NE, Norepinephrine], for which, in assay [4], the “Gαq FRET sensor activation” value is “induced a concentration-dependent FRET decrease in the Gαq sensor”. In addition, the “change in FRET signal (cAMP production)” value in assay [5] was “decreased the FRET response (increased the cAMP level) in a NE concentration-dependent manner”.
